What was measured:
[1] = tested on: A549; assay: Concentration that gives 50% growth inhibition (temozolomide alone/ (temozolomide + 0.4 uM of compound)) in A549 cells; assay type: functional, Homo sapiens
How it was run: (§1)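 A549 cells exposed to temozolomide (TM) or topotecan (TP), each with or without 0.4 μM PARP inhibitor. […] PF50 = GI50 of cytotoxic agent alone ÷ GI50 with inhibitor. Values are the average of two independent experiments.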

[2] = tested on: LoVo; assay: Potentiation of topotecan in LoVo cells, by 0.40 uM compound (TP); assay type: functional, Homo sapiens
[3] = tested on: A549; assay: Concentration that gives 50% growth inhibition (topotecan alone/ (topotecan + 0.4 uM of compound)) in A549 cells; assay type: functional, Homo sapiens; how it was run: as §1
[4] = tested on: LoVo; assay: Potentiation of temozolomide in LoVo cells by 0.40 uM compound (TM); assay type: functional, Homo sapiens
[5] = tested on: LoVo; assay: Concentration that gives 50% growth inhibition in LoVo cells, activity expressed as GI50; assay type: functional; details: Homo sapiens
[6] = tested on: A549; assay: Enhancement factor of 200 uM temozolomide by 0.4 uM PARP inhibitor in A549 cells
[7] = molecular target: T1, Poly [ADP-ribose] polymerase 1 (Homo sapiens, UniProt P09874); assay: Inhibitory activity against human full length Poly (ADP-ribose) polymerase 1
T1 sequence (P09874 whole entry): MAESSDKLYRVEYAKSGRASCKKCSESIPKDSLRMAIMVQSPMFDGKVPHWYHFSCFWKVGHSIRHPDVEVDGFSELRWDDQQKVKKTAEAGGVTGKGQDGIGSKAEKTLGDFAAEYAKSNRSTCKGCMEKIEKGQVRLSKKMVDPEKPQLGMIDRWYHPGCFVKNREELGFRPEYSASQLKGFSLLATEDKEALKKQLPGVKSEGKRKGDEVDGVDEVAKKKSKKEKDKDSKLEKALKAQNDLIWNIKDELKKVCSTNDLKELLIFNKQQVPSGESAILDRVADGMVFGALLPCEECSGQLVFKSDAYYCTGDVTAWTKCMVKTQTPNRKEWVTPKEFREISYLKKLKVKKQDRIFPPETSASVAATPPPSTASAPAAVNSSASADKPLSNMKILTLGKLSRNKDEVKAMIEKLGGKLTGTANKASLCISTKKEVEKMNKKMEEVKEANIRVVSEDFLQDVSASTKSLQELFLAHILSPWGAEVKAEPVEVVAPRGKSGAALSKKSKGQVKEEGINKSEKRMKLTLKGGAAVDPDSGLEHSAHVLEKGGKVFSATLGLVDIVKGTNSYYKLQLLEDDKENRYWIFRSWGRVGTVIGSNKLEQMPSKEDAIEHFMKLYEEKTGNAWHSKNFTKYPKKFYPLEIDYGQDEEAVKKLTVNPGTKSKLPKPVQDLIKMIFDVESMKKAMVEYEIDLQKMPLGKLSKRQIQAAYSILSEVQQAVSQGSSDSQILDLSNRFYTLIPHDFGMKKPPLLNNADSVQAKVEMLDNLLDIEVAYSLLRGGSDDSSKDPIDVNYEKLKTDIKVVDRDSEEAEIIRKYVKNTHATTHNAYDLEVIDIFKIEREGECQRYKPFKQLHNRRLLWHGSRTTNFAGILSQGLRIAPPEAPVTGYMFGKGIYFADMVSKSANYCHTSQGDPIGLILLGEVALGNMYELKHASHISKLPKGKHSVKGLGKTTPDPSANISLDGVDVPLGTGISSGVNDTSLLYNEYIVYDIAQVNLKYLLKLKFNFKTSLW

[8] = tested on: A549; assay: Concentration that gives 50% growth inhibition in A549 cells, activity expressed as PF50 (TM); assay type: functional, Homo sapiens; how it was run: as §1
[9] = molecular target: T1, Poly [ADP-ribose] polymerase 1; assay: Inhibitory activity against human full length Poly (ADP-ribose) polymerase 1 at 100 uM
How it was run: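 Human full-length PARP-1 enzyme assay. Tested at a single concentration of 100 μM, reported as percent inhibition instead of a Ki value.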

[10] = tested on: A549; assay: Concentration that gives 50% growth inhibition in A549 cells, activity expressed as PF50 (TP) at 0.03 uM; assay type: functional, Homo sapiens
How it was run: (§2)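 A549 cells given topotecan alone or together with the PARP inhibitor at the listed concentration. PF50 (TP) = GI50 of topotecan alone ÷ GI50 of topotecan with inhibitor.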

[11] = tested on: A549; assay: Percent ADP-ribose polymer formation in presence of MNNG (25 uM) at 0..03 uM compound concentration in A549 cells; assay type: functional, Homo sapiens
How it was run: (§3)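 A549 cells treated with vehicle, with 25 μM MNNG, or with 25 μM MNNG plus inhibitor at 0.006–11 μM. ADP-ribose polymer quantified by HPLC and expressed as % of the polymer formed with 25 μM MNNG alone.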

[12] = tested on: A549; assay: Percent ADP-ribose polymer formation in presence of MNNG (25 uM) at 0..4 uM compound concentration in A549 cells; assay type: functional, Homo sapiens; how it was run: as §3
[13] = tested on: A549; assay: Effect on NAD+ depletion (% remaining versus vehicle control) in presence of MNNG (25 uM) at 0.15 uM compound concentration in A549 cells; assay type: functional, Homo sapiens
How it was run: (§4)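 A549 cells treated with vehicle, with 25 μM MNNG (subtoxic DNA alkylation), or with 25 μM MNNG plus inhibitor at 0.006–11 μM. Cellular NAD+ measured by an enzyme recycling method and expressed as % remaining relative to vehicle-treated cells without DNA damage.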

[14] = tested on: A549; assay: Effect on NAD+ depletion (% remaining versus vehicle control) in presence of MNNG (25 uM) at 0.03 uM compound concentration in A549 cells; assay type: functional, Homo sapiens; how it was run: as §4
[15] = tested on: A549; assay: Concentration that gives 50% growth inhibition in A549 cells, activity expressed as PF50 (TP) at 0.006 uM; assay type: functional, Homo sapiens; how it was run: as §2
[16] = tested on: A549; assay: Effect on NAD+ depletion (% remaining versus vehicle control) in presence of MNNG (25 uM) at 11 uM compound concentration in A549 cells; assay type: functional, Homo sapiens; how it was run: as §4
[17] = tested on: A549; assay: Effect on NAD+ depletion (% remaining versus vehicle control) in presence of MNNG (25 uM) at 0.4 uM compound concentration in A549 cells; assay type: functional, Homo sapiens; how it was run: as §4
[18] = tested on: A549; assay: Concentration that gives 50% growth inhibition in A549 cells, activity expressed as PF50 (TP) at 0.4 uM; assay type: functional, Homo sapiens; how it was run: as §2
[19] = tested on: A549; assay: Percent ADP-ribose polymer formation in presence of MNNG (25 uM) at 11 uM compound concentration in A549 cells; assay type: functional, Homo sapiens; how it was run: as §3
[20] = tested on: A549; assay: Percent ADP-ribose polymer formation in presence of MNNG (25 uM) at 0..15 uM compound concentration in A549 cells; assay type: functional, Homo sapiens; how it was run: as §3
[21] = tested on: A549; assay: Percent ADP-ribose polymer formation in presence of MNNG (25 uM) at 0..006 uM compound concentration in A549 cells; assay type: functional, Homo sapiens; how it was run: as §3
[22] = tested on: A549; assay: Concentration that gives 50% growth inhibition in A549 cells, activity expressed as PF50 (TP) at 0.15 uM; assay type: functional, Homo sapiens; how it was run: as §2
[23] = tested on: LoVo; assay: Potentiation of topotecan in LoVo cells by 0.40 uM compound (TP); assay type: functional, Homo sapiens
[24] = tested on: A549; assay: Effect on NAD+ depletion (% remaining versus vehicle control) in presence of MNNG (25 uM) at 0.006 uM compound concentration in A549 cells; assay type: functional, Homo sapiens; how it was run: as §4

CN(C)Cc1cccc(-c2nc3cccc4c3n2CCNC4=O)c1
PF50 [1]: 1.4
PF50 [2]: 1.5
PF50 [3]: 1.8
PF50 [4]: 2
GI50 [5]: > 50 µM

O=C1NCCn2c(-c3cccc(C(F)(F)F)c3)nc3cccc1c32
PF50 [3]: 1.7

O=C1NCCn2c(-c3cccc4ccccc34)nc3cccc1c32
PF50 [3]: 1.4

O=C1NCCn2c(-c3ccccc3)nc3cccc1c32
PF50 [3]: 1.5

O=C1NCCn2c(-c3ccccc3Cl)nc3cccc1c32
PF50 [3]: 1.3

O=C1NCCn2c(-c3ccc(CO)cc3)nc3cccc1c32
EF200 [6]: 1.5

Cc1nc2cccc3c2n1CCNC3=O
Ki [7]: 0.045 µM
PF50 [3]: 1.2
PF50 [8]: 1.1

CN1CCn2c(-c3cccc4ccccc34)nc3cccc(c32)C1=O
EF200 [6]: 1.1
inhibition [9]: 40%

O=C1NCCn2c(-c3cccc(CO)c3)nc3cccc1c32
EF200 [6]: 1.2

O=C1NCCn2c(-c3ccc(Cl)cc3)nc3cccc1c32
PF50 [1]: 1.5
PF50 [2]: 1.5
PF50 [3]: 2
PF50 [4]: 2.1
GI50 [5]: 7.9 µM

CN(C)Cc1ccc(-c2nc3cccc4c3n2CCNC4=O)cc1
PF50 [10]: 1.9
PF50 [1]: 2.2
Formation [11]: 38%
PF50 [3]: 2
Formation [12]: 13%
Remaining [13]: 85%
Remaining [14]: 75%
PF50 [15]: 1.6
Remaining [16]: 99%
PF50 [4]: 5.4
Remaining [17]: 88%
PF50 [18]: 2.3
Formation [19]: 5.5%
Formation [20]: 20%
Formation [21]: 85%
PF50 [22]: 2.1
PF50 [23]: 1.7
GI50 [5]: 11.2 µM
Remaining [24]: 65%
